Data published in ChEMBL document CHEMBL1131640, “L-carnitine esters as "soft", broad-spectrum antimicrobial amphiphiles” (J Med Chem, 1998).

Experiments:
Type in all cases: functional
Mucor mucedo = assay: Minimal inhibitory concentration against Mucor mucedo
Outline: (§1)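 Microtiter broth dilution MIC assay. Strains: S. aureus, S. faecalis, E. coli, P. vulgaris and C. albicans were wild-type clinical isolates; S. cerevisiae ATCC 7752, A. fumigatus ATCC 28212, A. niger ATCC 16404 and M. mucedo ATCC 7941.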

Aspergillus fumigatus = assay: Minimal inhibitory concentration against Aspergillus fumigatus; outline: as §1
Saccharomyces cerevisiae = assay: Minimal inhibitory concentration against Saccharomyces cerevisiae; outline: as §1
Escherichia coli = assay: Minimal inhibitory concentration against Escherichia coli; outline: as §1
Enterococcus faecalis = assay: Minimal inhibitory concentration against Streptococcus faecalis; outline: as §1
Candida albicans = assay: Minimal inhibitory concentration against Candida albicans; outline: as §1
Proteus vulgaris = assay: Minimal inhibitory concentration against Proteus vulgaris; outline: as §1
Staphylococcus aureus = assay: Minimal inhibitory concentration against Staphylococcus aureus; outline: as §1
Aspergillus niger = assay: Minimal inhibitory concentration against Aspergillus niger; outline: as §1

Compound | MIC (Mucor mucedo) [µg/mL] | MIC (Aspergillus fumigatus) [µg/mL] | MIC (Saccharomyces cerevisiae) [µg/mL] | MIC (Escherichia coli) [µg/mL] | MIC (Enterococcus faecalis) [µg/mL] | MIC (Candida albicans) [µg/mL] | MIC (Proteus vulgaris) [µg/mL] | MIC (Staphylococcus aureus) [µg/mL] | MIC (Aspergillus niger) [µg/mL]
CCCCCCCCCCOC(=O)C[C@H](C[N+](C)(C)C)OC(=O)CCCCCC.[Cl-] | 50 | 25 | 3.12 | 25 | 3.12 | 3.12 | 50 | 3.12 | 25
CCCCCCCCCCCCCOC(=O)C[C@H](C[N+](C)(C)C)OC(=O)C(C)CCCC.[Cl-] (stereo not given in full) |  |  |  | > 100 | 6.25 |  | > 100 | 6.25 | 
CCCCCCCOC(=O)C[C@H](C[N+](C)(C)C)OC(=O)CCCCCCCCCBr.[Cl-] | 25 | 6.25 | > 100 | 50 | 3.12 | 3.12 | 100 | 3.12 | 6.25
CCCCCCCCCCCOC(=O)C[C@H](C[N+](C)(C)C)OC(=O)CC(C)C.[Cl-] |  |  |  | 25 | 3.12 |  | 50 | 6.25 | 
CCCCCCCCCCCC(=O)O[C@H](CC(=O)OCCOc1ccccc1)C[N+](C)(C)C.[Cl-] | 25 | 12.5 | 3.12 | 50 | 3.12 | 3.12 | 100 | 6.25 | 12.5
CCCCCCCOC(=O)C[C@H](C[N+](C)(C)C)OC(=O)CCOc1ccccc1.[Cl-] | > 100 | > 100 | > 100 | > 100 | > 100 | > 100 | > 100 | > 100 | > 100
CCCCCCCCCCCCCCCCCC(=O)O[C@H](CC(=O)O)C[N+](C)(C)C.[Cl-] | > 100 | > 100 | > 100 | > 100 | 25 | > 100 | > 100 | > 100 | > 100
CCCCCCCCCCC(=O)O[C@H](CC(=O)OCCOc1ccccc1)C[N+](C)(C)C.[Cl-] | 50 | 25 | 12.5 | 25 | 3.12 | 3.12 | 50 | 6.25 | 25
CCCCCCCCCCCOC(=O)C[C@H](C[N+](C)(C)C)OC(=O)CCCCCCCCCC.[Cl-] |  |  | > 100 | > 100 | 3.12 |  | > 100 | > 100 | 
CCCCCCCCCCCOC(=O)C[C@H](C[N+](C)(C)C)OC(=O)CCCCCCC.[Cl-] |  |  | > 100 | 25 | 3.12 |  | > 100 | 3.12 | 
CCCCCCCCCCCOC(=O)C[C@@H](O)C[N+](C)(C)C.[Cl-] | > 100 | > 100 | > 100 | > 100 | 25 | > 100 | > 100 | 12.5 | > 100
C=CCCCCCCCCCOC(=O)C[C@H](C[N+](C)(C)C)OC(=O)CC(C)C.[Cl-] | 12.5 | 12.5 | 6.25 | 25 | 3.12 | 6.25 | 50 | 12.5 | 6.25
CCCCCCCCCCCOC(=O)C[C@H](C[N+](C)(C)C)OC(=O)CCCCCC.[Cl-] | 6.25 | 3.12 | 3.12 | 25 | 1.56 | 3.12 | 100 | 3.12 | 3.12
CCCCCCCCCCCCCOC(=O)C[C@H](C[N+](C)(C)C)OC(=O)CCCCCCC.[Cl-] |  |  |  | > 100 | 6.25 |  | > 100 | 6.25 | 
CCCCCCCCCCCCCOC(=O)C[C@H](C[N+](C)(C)C)OC(=O)CCCCCC.[Cl-] |  |  |  | > 100 | 3.12 |  | > 100 | 6.25 | 
CCCCCCCCCCCCOC(=O)C[C@H](C[N+](C)(C)C)OC(=O)CCCCCC.[Cl-] | 12.5 | 3.12 | 3.12 | > 100 | 1.56 | 3.12 | > 100 | 3.12 | 6.25
CCCCCCCCCCCCCCCCOC(=O)C[C@@H](O)C[N+](C)(C)C.[Cl-] | 6.25 | 6.25 | > 100 | > 100 | 3.12 | 6.25 | > 100 | 6.25 | 3.12
